Experimental data as given in PMC4608253 (Journal of chromatography. B, Analytical technologies in …, 2015).
Read-outs that look alike come from different tables or passages of the source.

Tests used:
in vivo = type: in vivo, A/J mice; conditions: for concentration in the PK study: oral XCHT 500 mg/kg; for detected in the blood: mice, oral XCHT extract 0.5 g/kg
[1] = type: physicochemical, mice; conditions: for Accuracy (RE, %) 25°C for 6 h / Accuracy (RE, %) Frozen for 30 days: stability in mice plasma/blood QC sample; for Accuracy (RE, %) Frozen for 30 days: −80°C; for Accuracy (RE, %) 4°C for 24 h: stability, extracted QC sample in auto-sampler
Outline: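 Blank mouse blood spiked with analytes and vitamin C, then extracted with methanol containing daidzein internal standard (0.5 μM) by 1 min vortex. Spun at 20,000 × g for 15 min and dried under air. Three replicates per QC level were held unextracted at 25°C for 6 h, at −80°C for 30 days, or extracted in the 4°C autosampler for 24 h. Analysed by UPLC-MS/MS (C18, formic acid/acetonitrile, positive MRM); accuracy as RE.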

[2] = male A/J mouse, oral XCHT extract 500 mg/kg, blood, mean±SD, n=6
[3] = male A/J mouse, oral XCHT extract 500 mg/kg, blood, median (min~max), n=6
[4] = male, A/J, mouse, whole blood, po, 500 mg/kg

SMILES	Accuracy (RE, %) 25°C for 6 h ([1]; spiked concentration 0.488) [%]	Accuracy (RE, %) 25°C for 6 h ([1]; spiked concentration 62.5) [%]	Accuracy (RE, %) 25°C for 6 h ([1]; spiked concentration 500) [%]	Accuracy (RE, %) Frozen for 30 days ([1]; spiked concentration 0.488) [%]	Accuracy (RE, %) Frozen for 30 days ([1]; spiked concentration 62.5) [%]	Accuracy (RE, %) Frozen for 30 days ([1]; spiked concentration 500) [%]	Accuracy (RE, %) 4°C for 24 h ([1]; spiked concentration 0.488) [%]	Accuracy (RE, %) 4°C for 24 h ([1]; spiked concentration 62.5) [%]	Accuracy (RE, %) 4°C for 24 h ([1]; spiked concentration 500) [%]	concentration in the PK study (in vivo; A/J mice, blood, time 15 min)	AUC0-∞ (in vivo; [2]) [µM·h]	AUC(0-t) (in vivo; [2]) [µM·h]	Cmax (in vivo; [2]) [nM]	t1/2 (in vivo; [2]) [h]	Tmax (in vivo; [3])	detected in the blood (in vivo)	Accuracy (RE, %) 25°C for 6 h ([1]; spiked concentration 6.25) [%]	Accuracy (RE, %) 25°C for 6 h ([1]; spiked concentration 50) [%]	Accuracy (RE, %) Frozen for 30 days ([1]; spiked concentration 6.25) [%]	Accuracy (RE, %) Frozen for 30 days ([1]; spiked concentration 50) [%]	also measured
CC(C)=CCC[C@](C)(O[C@@H]1O[C@H](CO)[C@@H](O)[C@H](O)[C@H]1O)[C@H]1CC[C@]2(C)[C@@H]1[C@H](O)C[C@@H]1[C@@]3(C)CC[C@H](O[C@@H]4O[C@H](CO)[C@@H](O)[C@H](O)[C@H]4O[C@@H]4O[C@H](CO)[C@@H](O)[C@H](O)[C@H]4O)C(C)(C)[C@@H]3CC[C@]12C [Rd, Ginsenoside Rd]	13.3	−3.7	−7.1	11.6	11.4	12.2	−4	12.8	12.3	–	–	–	–	–	–	–	–	–	–	–	concentration in the PK study (in vivo; A/J mice, blood, time 360 min): 5.07±6.67; concentration in the PK study (in vivo; A/J mice, blood, time 720 min): 6.23±7.96; concentration in the PK study (in vivo; A/J mice, blood, time 1440 min): 5.20±7.64
CC(C)=CCC[C@](C)(O[C@@H]1O[C@H](CO)[C@@H](O)[C@H](O)[C@H]1O)[C@H]1CC[C@]2(C)[C@@H]1[C@H](O)C[C@@H]1[C@@]3(C)CC[C@H](O)C(C)(C)[C@@H]3[C@@H](O[C@@H]3O[C@H](CO)[C@@H](O)[C@H](O)[C@H]3O)C[C@]12C [Rg1, ginsenoside Rg1]	14.8	7.4	8.5	7.2	9.2	12.5	4.7	10.1	12.12	0.80±0.50	–	–	–	–	–	–	–	–	–	–	concentration in the PK study (in vivo; A/J mice, blood, time 480 min): 1.16±0.29
COc1c(O[C@@H]2O[C@H](C(=O)O)[C@@H](O)[C@H](O)[C@H]2O)cc(O)c2c(=O)cc(-c3ccccc3)oc12 [Wogonoside, wogonoside]	14.1	8.5	1.4	−10.9	10.1	11.2	2.3	15.1	12.6	–	1.55574 ± 0.12091	1.44654 ± 0.33091	174 ± 42.1	4.77 ± 1.24	1.625 (0.083~3) h	detected	–	–	–	–	Tmax (in vivo; mean±SD, A/J mice, oral XCHT 0.5 g/kg): 1.58 ± 1.63 h
O=C1C[C@@H](c2ccc(O[C@@H]3O[C@H](CO)[C@@H](O)[C@H](O)[C@H]3O)cc2)Oc2cc(O)ccc21 [Liquiritin]	7.3	5.5	12.7	13.9	13.8	10.9	14.4	15	12.8	–	–	–	–	–	–	detected	–	–	–	–	AUC(0-inf) (in vivo; [4]): 0.137 ± 0.0417 µM·h; AUC(0-t) (in vivo; [4]): 0.137 ± 0.0417 µM·h; Cmax (in vivo; [4]): 48.7 ± 38.2 nM; half-life (in vivo; [4]): 9.33 ± 3.42 h
C[C@H]1O[C@@H](O[C@H]2CC[C@@]3(C)[C@@H](CC[C@]4(C)[C@@H]3C=C[C@]35OC[C@@]6(CCC(C)(C)C[C@H]63)[C@H](O)C[C@]54C)[C@]2(C)CO)[C@H](O)[C@@H](O[C@@H]2O[C@H](CO)[C@@H](O)[C@H](O)[C@H]2O)[C@H]1O [SSd, saikosaponin d]	–	–	–	–	–	–	–	–	–	–	0.02584 ± 0.0185	0.02584 ± 0.0185	3.42 ± 0.74	12.18 ± 5.32	0.50 (0.125~0.5) h	detected	−13.0	2.4	12.5	15.0	Accuracy (RE, %) 25°C for 6 h ([1]; spiked concentration 0.049): 6.8%; Accuracy (RE, %) Frozen for 30 days ([1]; spiked concentration 0.049): 8.7%; Accuracy (RE, %) 4°C for 24 h ([1]; spiked concentration 0.049): −19%; Accuracy (RE, %) 4°C for 24 h ([1]; spiked concentration 6.25): 13.1%; Accuracy (RE, %) 4°C for 24 h ([1]; spiked concentration 50): 14.5%
C[C@H]1O[C@@H](O[C@H]2CC[C@@]3(C)[C@@H](CC[C@]4(C)[C@@H]3C=C[C@]35OC[C@@]6(CCC(C)(C)C[C@H]63)[C@@H](O)C[C@]54C)[C@]2(C)CO)[C@H](O)[C@@H](O[C@@H]2O[C@H](CO)[C@@H](O)[C@H](O)[C@H]2O)[C@H]1O [SSa, saikosaponin a]	–	–	–	–	–	–	–	–	–	1.17±0.88	–	–	–	–	–	–	−1.5	7.4	10.8	12.1	concentration in the PK study (in vivo; A/J mice, blood, time 5 min): 0.69±0.26; concentration in the PK study (in vivo; A/J mice, blood, time 30 min): 1.02±0.75; concentration in the PK study (in vivo; A/J mice, blood, time 60 min): 1.15±0.77; concentration in the PK study (in vivo; A/J mice, blood, time 120 min): 0.85±0.51; Accuracy (RE, %) 25°C for 6 h ([1]; spiked concentration 0.39): 0.7%; Accuracy (RE, %) Frozen for 30 days ([1]; spiked concentration 0.39): −6.7%; Accuracy (RE, %) 4°C for 24 h ([1]; spiked concentration 0.39): −7.4%; Accuracy (RE, %) 4°C for 24 h ([1]; spiked concentration 6.25): 12%; Accuracy (RE, %) 4°C for 24 h ([1]; spiked concentration 50): 10.6%
